This is a sample that favours compounds with a hit; in the whole collection about 2.2% have one here.
CAL PDZ FP-1 = human CAL PDZ-peptide interaction inhibition. purified CAL PDZ, TMR-peptide fluorescence polarization, 1 h. inhibition, % at 20 µM. 330,000 tested, 0.02% active;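 active means highest replicate inhibition of at least 40%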;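 further: plate controls were DMSO neutral control wells for no effect and unlabeled competitor peptide control wells for full effect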
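System: tagged CAL PDZ domain. Schedule: 1 h room-temperature incubation prior to read. Signal: fluorescence polarization (mP). Measure: percent inhibition from loss of millipolarization.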
CAL PDZ FP-2 = inhibitors of human CAL PDZ peptide binding. purified CAL PDZ, TMR-peptide fluorescence polarization, 1 h. 300,000 tested, 0.92% active. inhibition, % at 24.9 µM. Q9HD26;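 active means mean inhibition of at least 30% with at least half of replicates also reaching 30%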;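 further: 0% = DMSO neutral control and 100% = excess unlabeled competitor peptide PRC23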
Rtt109 HAT inh = C. albicans Rtt109 histone acetyltransferase inhibition; Q5AAJ8; purified Rtt109/Vps75, ThioGlo CoA-SH fluorescence, 4 h; inhibition, % at 34.9 µM; 330,000 tested, 0.16% active; AID 540336;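 active means inhibition of at least 50% in every replicate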
Dyrk1A ADPGlo = Dyrk1A (rat) kinase inhibition; Q63470; 310,000 tested, 0.43% active; AID 504441; inhibition, % at 12.5 µM; ADP-Glo luminescence, NFATc1 peptide; in the data active means inhibition above about 50%;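 further: plate controls were vehicle with enzyme for no effect and no enzyme for full effect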
CDK5 p35 inh = CDK5/p35 (human) kinase inhibition; Recombinant CDK5/p35, ADP-Glo luminescence, 60 min; Q00535+Q15078; 330,000 tested, 0.01% active; inhibition, % at 10 µM; AID 488839;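 active means highest replicate inhibition of at least 50% and at least 75% of replicates reaching 50%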;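 further: plate controls were DMSO neutral control for no effect and GW8510 at 10 µM for full effect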
dFosB act-1 = enhances mouse delta FosB homodimer DNA binding. activation, % at 25 µM. 340,000 tested, 0.99% active. P13346. purified delta FosB, TAMRA-CDK5 oligo fluorescence polarization; percent of positive-control signal above neutral wells;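 active means mean activation above about 17%, with every replicate also reaching it, limit read from the data, passing the limit was not always enough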
Target sequence (P13346 whole entry, looked up): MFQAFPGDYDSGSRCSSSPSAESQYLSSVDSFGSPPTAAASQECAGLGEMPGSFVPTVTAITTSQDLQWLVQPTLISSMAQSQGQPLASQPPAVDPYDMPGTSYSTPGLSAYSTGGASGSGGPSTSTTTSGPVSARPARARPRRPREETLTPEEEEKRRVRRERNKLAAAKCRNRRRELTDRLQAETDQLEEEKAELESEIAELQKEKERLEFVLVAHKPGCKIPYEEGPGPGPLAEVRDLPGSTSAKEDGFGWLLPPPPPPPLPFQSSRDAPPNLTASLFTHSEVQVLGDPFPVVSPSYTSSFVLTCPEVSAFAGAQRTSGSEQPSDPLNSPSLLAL
dFosB act-2 = enhances mouse delta FosB homodimer binding to DNA. shares compounds with dFosB act-1. purified delta FosB, TAMRA-CDK5 oligo fluorescence polarization; normalised: neutral wells 0, positive control 100. activation, % at 24.9 µM. 2,400 tested, under 10 active. AID 588690;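 active means highest replicate activation at or above 34% and every replicate reaching that threshold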;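 further: higher polarization means more probe DNA bound by delta FosB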
* marks the source's active call; other numbers are inactive results.

For Cc1cc(C)c(-c2cc(NC(=O)COC(=O)c3ccc(NC(=O)CC#N)cc3)n(-c3ccccc3)n2)cc1C the results were CAL PDZ FP-1 0.3, CAL PDZ FP-2 -1.9, Rtt109 HAT inh 2.1, Dyrk1A ADPGlo -0.7, CDK5 p35 inh -3.3, dFosB act-1 51.3* and dFosB act-2 2.4.
Cc1sc2nc(SCC(=O)Nc3ccccc3F)[nH]c(=O)c2c1C was read as CAL PDZ FP-1 -2.1, CAL PDZ FP-2 -0.6, Rtt109 HAT inh 3.7, Dyrk1A ADPGlo -2.0, CDK5 p35 inh 0.0, dFosB act-1 22.5* and dFosB act-2 0.2.
Screening COc1ccc(C2C(C#N)=C(N)N(N(C)C)C3=C2C(=O)CC(C)(C)C3)cc1OC (stereo not given) returned CAL PDZ FP-1 -0.2, CAL PDZ FP-2 -3.7, Rtt109 HAT inh -3.5, Dyrk1A ADPGlo -3.1, CDK5 p35 inh 0.2 and dFosB act-1 -8.0.
`N=c1sccn1CC(=O)Nc1cc(Cl)ccc1Oc1ccccc1` gave CAL PDZ FP-1 -3.5, CAL PDZ FP-2 -0.3, Rtt109 HAT inh -0.5, Dyrk1A ADPGlo -3.6, CDK5 p35 inh -1.2 and dFosB act-1 -2.1.
Screening O=C(CN1C(=O)S/C(=C\c2cccc(Cl)c2)C1=O)NC1C=CS(=O)(=O)C1 (stereo not given) returned CAL PDZ FP-1 -0.7, CAL PDZ FP-2 -3.6, Rtt109 HAT inh -3.6 and dFosB act-1 -3.2.
Screening CCCOc1cccc(-c2nn(-c3ccccc3)cc2/C=C(\C#N)C(=O)NCCCn2ccnc2)c1 returned CAL PDZ FP-1 -3.1, CAL PDZ FP-2 -3.9, Rtt109 HAT inh -4.6, Dyrk1A ADPGlo 6.2, CDK5 p35 inh 0.1 and dFosB act-1 -1.5.
COc1ccc(S(=O)(=O)N2CCC(C(=O)N[C@@H](C)C(=O)NCc3ccncc3)CC2)cc1 was read as CAL PDZ FP-1 -1.8, CAL PDZ FP-2 -2.4, Rtt109 HAT inh 33.7, Dyrk1A ADPGlo -1.7, CDK5 p35 inh -2.9 and dFosB act-1 -3.5.
Screening CCc1ccc2nc(N(CCCN(C)C)C(=O)c3ccc(S(=O)(=O)N4CCCc5ccccc54)cc3)sc2c1 returned CAL PDZ FP-1 -2.0, CAL PDZ FP-2 -2.2, Rtt109 HAT inh 4.5, Dyrk1A ADPGlo 18.1, CDK5 p35 inh -1.8, dFosB act-1 23.4* and dFosB act-2 6.5.
For CCCC1=C(C(=O)OCC)C(c2ccc(OC)c(CSc3ccccn3)c2)C(C#N)=C(N)O1 (stereo not given) the results were CAL PDZ FP-1 -0.7, CAL PDZ FP-2 -7.3, Rtt109 HAT inh 0.5, Dyrk1A ADPGlo 7.0 and dFosB act-1 -11.7.
COc1ccc(N(CC(=O)NN=C2CCN(C)CC2)S(=O)(=O)c2ccccc2)c(OC)c1 was read as CAL PDZ FP-1 -2.3, CAL PDZ FP-2 4.6, Rtt109 HAT inh 11.6, Dyrk1A ADPGlo -2.5, CDK5 p35 inh 0.0 and dFosB act-1 -5.7.
Screening COCCNC(=O)CN(C(=O)Cn1nnc2ccccc21)c1cc(C)cc(C)c1 returned CAL PDZ FP-1 0.9, Rtt109 HAT inh 3.6, Dyrk1A ADPGlo -5.1, CDK5 p35 inh -0.6 and dFosB act-1 1.7.
`O=c1[nH]cnc2cc(-c3ccc(Br)cc3)sc12` gave CAL PDZ FP-1 -1.7, CAL PDZ FP-2 1.3, Rtt109 HAT inh -11.6, Dyrk1A ADPGlo 8.0, CDK5 p35 inh -1.3, dFosB act-1 44.9* and dFosB act-2 6.5.
For COc1ccc(C(=O)NC(=S)Nc2ccc(NC(=O)c3ccco3)cc2)cc1[N+](=O)[O-] the results were CAL PDZ FP-1 -1.9, CAL PDZ FP-2 -1.4, Rtt109 HAT inh -2.3, Dyrk1A ADPGlo 1.3, CDK5 p35 inh -0.1, dFosB act-1 29.3* and dFosB act-2 0.0.
Screening CC1CCCCC1NC(=O)CCCn1c(=S)[nH]c2ccccc2c1=O (stereo not given) returned CAL PDZ FP-1 -1.0, CAL PDZ FP-2 6.9, Rtt109 HAT inh 0.5, Dyrk1A ADPGlo -2.6, CDK5 p35 inh 1.1 and dFosB act-1 2.9.
`COc1ccc(NC(=O)CN(c2ccc(OC)cc2)S(=O)(=O)c2ccc(OC)c(OC)c2)cc1` gave CAL PDZ FP-1 1.0, CAL PDZ FP-2 -1.3, Rtt109 HAT inh -6.1, Dyrk1A ADPGlo 9.3, CDK5 p35 inh -0.2, dFosB act-1 52.1* and dFosB act-2 5.6.
`CCN1CCN(c2cc(C)c3cc(NC(=S)NCCN(C)C)ccc3n2)CC1` gave CAL PDZ FP-1 3.1, CAL PDZ FP-2 -0.9, Rtt109 HAT inh 8.1, Dyrk1A ADPGlo 2.2, CDK5 p35 inh -6.3, dFosB act-1 20.0* and dFosB act-2 6.5.

Source: PubChem (Broad Institute)
